Laboratory results: ChEMBL document CHEMBL3046803, “Synthesis and insecticidal activities of novel anthranilic diamides containing acylthiourea and acylurea” (2012)
Values after ≈ are worked out from the molar mass of the structure shown.

Assays:
[1] = system: Mythimna separata; assay: Insecticidal activity against Mythimna separata (Oriental armyworm) fourth-instar larvae infected Zea mays leaves assessed as larvicidal activity at 200 mg/L measured 2 days post dose; format: functional
Method in brief: (§1)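 Foliar application test: individual corn (Tangyu 10) leaves were placed on moistened filter paper in Petri dishes.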

[2] = system: Mythimna separata; assay: Insecticidal activity against Mythimna separata (Oriental armyworm) fourth-instar larvae infected Zea mays leaves assessed as larvicidal activity at 50 mg/L measured 2 days post dose; format: functional; method in brief: as §1
[3] = system: Mythimna separata; assay: Insecticidal activity against Mythimna separata (Oriental armyworm) fourth-instar larvae infected Zea mays leaves assessed as larvicidal activity at 100 mg/L measured 2 days post dose; format: functional; method in brief: as §1
[4] = system: Mythimna separata; assay: Insecticidal activity against Mythimna separata (Oriental armyworm) fourth-instar larvae infected Zea mays leaves assessed as larvicidal activity at 20 mg/L measured 2 days post dose; format: functional; method in brief: as §1
[5] = system: Culex pipiens pallens; assay: Insecticidal activity against Culex pipiens pallens (mosquito) fourth-instar larvae assessed as larvicidal activity at 2 mg/L measured 3 days post dose; format: functional
Method in brief: (§2)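 Mosquito larvicidal test: compounds were dissolved in acetone and diluted with distilled water to the test concentrations.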

[6] = system: Mythimna separata; assay: Insecticidal activity against Mythimna separata (Oriental armyworm) fourth-instar larvae infected Zea mays leaves assessed as larvicidal activity at 10 mg/L measured 2 days post dose; format: functional; method in brief: as §1
[7] = system: Mythimna separata; assay: Insecticidal activity against Mythimna separata (Oriental armyworm) fourth-instar larvae infected Zea mays leaves assessed as larvicidal activity at 5 mg/L measured 2 days post dose; format: functional; method in brief: as §1
[8] = system: Culex pipiens pallens; assay: Insecticidal activity against Culex pipiens pallens (mosquito) fourth-instar larvae assessed as larvicidal activity at 1 mg/L measured 3 days post dose; format: functional; method in brief: as §2
[9] = system: Plutella xylostella; assay: Insecticidal activity against Plutella xylostella (diamondback moth) s-instar larvae infected in fresh cabbage leaves assessed as larvicidal activity at 0.01 mg/L measured 2 days post dose; format: functional
Method in brief: (§3)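 Leaf-dip (spray) test: a 200 mg/L stock in DMF was diluted with distilled water. Cabbage leaf disks (6 × 2 cm) were sprayed for 3 s, dried, and placed individually in glass tubes. Each disk received 30 second-instar larvae. Mortality was scored at 2 days; triplicate.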

[10] = target: Voltage-dependent L-type calcium channel, putative (Pediculus humanus subsp. corporis) (UniProt E0VY79); assay: Inhibition of voltage-dependent L-type calcium channel in Spodoptera exigua neurons assessed as peak calcium current at 0.1 mM measured 3 min post dose by electrophysiology method (reference value: 101.76 +/- 2.7%); design: scale not given: the % may be the effect or the level left
[11] = system: Plutella xylostella; assay: Insecticidal activity against Plutella xylostella (diamondback moth) s-instar larvae infected in fresh cabbage leaves assessed as larvicidal activity at 0.1 mg/L measured 2 days post dose; format: functional; method in brief: as §3
[12] = target: Voltage-dependent L-type calcium channel, putative (Pediculus humanus subsp. corporis) (UniProt E0VY79); assay: Inhibition of voltage-dependent L-type calcium channel in Spodoptera exigua neurons assessed as peak calcium current at 0.1 mM measured 1 min post dose by electrophysiology method (reference value: 104.47 +/- 2.33%); design: scale not given: the % may be the effect or the level left
[13] = system: Plutella xylostella; assay: Insecticidal activity against Plutella xylostella (diamondback moth) s-instar larvae infected in fresh cabbage leaves assessed as larvicidal activity at 0.001 mg/L measured 2 days post dose; format: functional; method in brief: as §3
[14] = system: Plutella xylostella; assay: Insecticidal activity against Plutella xylostella (diamondback moth) s-instar larvae infected in fresh cabbage leaves assessed as larvicidal activity measured 2 days post dose; format: functional; details: 48 h; method in brief: as §3
[15] = system: Plutella xylostella; assay: Insecticidal activity against Plutella xylostella (diamondback moth) s-instar larvae infected in fresh cabbage leaves assessed as larvicidal activity at 1 mg/L measured 2 days post dose; format: functional; method in brief: as §3
[16] = target: Voltage-dependent L-type calcium channel, putative (Pediculus humanus subsp. corporis) (UniProt E0VY79); assay: Inhibition of voltage-dependent L-type calcium channel in Spodoptera exigua neurons assessed as peak calcium current at 0.1 mM measured 2 min post dose by electrophysiology method (reference value: 102.75 +/- 2.45%); design: scale not given: the % may be the effect or the level left
[17] = target: Voltage-dependent L-type calcium channel, putative (Pediculus humanus subsp. corporis) (UniProt E0VY79); assay: Inhibition of voltage-dependent L-type calcium channel in Spodoptera exigua neurons assessed as peak calcium current at 0.1 mM measured 10 min post dose by electrophysiology method (reference value: 85.44 +/- 1.14%); design: scale not given: the % may be the effect or the level left
[18] = system: Culex pipiens pallens; assay: Insecticidal activity against Culex pipiens pallens (mosquito) fourth-instar larvae assessed as larvicidal activity at 0.5 mg/L measured 3 days post dose; format: functional; method in brief: as §2
[19] = system: Plutella xylostella; assay: Insecticidal activity against Plutella xylostella (diamondback moth) s-instar larvae infected in fresh cabbage leaves assessed as larvicidal activity at 20 mg/L measured 2 days post dose; format: functional; method in brief: as §3
[20] = target: Voltage-dependent L-type calcium channel, putative (Pediculus humanus subsp. corporis) (UniProt E0VY79); assay: Inhibition of voltage-dependent L-type calcium channel in Spodoptera exigua neurons assessed as peak calcium current at 0.1 mM measured 4 min post dose by electrophysiology method (reference value: 99.66 +/- 1.64%); design: scale not given: the % may be the effect or the level left
[21] = target: Voltage-dependent L-type calcium channel, putative (Pediculus humanus subsp. corporis) (UniProt E0VY79); assay: Inhibition of voltage-dependent L-type calcium channel in Spodoptera exigua neurons assessed as peak intracellular calcium level at 1000 mg/L measured 10 min post dose by calcium-imaging technique relative to initial untreated control; format: cell-based; design: scale not given: the % may be the effect or the level left
Method in brief: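 S. exigua neurons were rinsed in physiological saline (pH 6.9). They were dye-loaded in the dark at 28 °C, either with 10 μM fluo-3-AM for 45 min in standard saline or with 5 μM fluo-5N for 5 h in EGTA Ca-free saline, then rinsed twice. [Ca²⁺]i was imaged on an inverted fluorescence microscope (40× oil, 488/530 nm) over 10 min. F/F₀ is relative to resting baseline; ≥6 repeats; mean ± SD.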

[22] = target: Voltage-dependent L-type calcium channel, putative (Pediculus humanus subsp. corporis) (UniProt E0VY79); assay: Inhibition of voltage-dependent L-type calcium channel in Spodoptera exigua neurons assessed as peak calcium current at 0.1 mM measured 5 min post dose by electrophysiology method (reference value: 98.06 +/- 1.01%); design: scale not given: the % may be the effect or the level left
[23] = target: Voltage-dependent L-type calcium channel, putative (Pediculus humanus subsp. corporis) (UniProt E0VY79); assay: Inhibition of voltage-dependent L-type calcium channel in Spodoptera exigua neurons assessed as peak calcium current at 0.1 mM measured 8 min post dose by electrophysiology method (reference value: 90.85 +/- 0.65%); design: scale not given: the % may be the effect or the level left

Sequence of Voltage-dependent L-type calcium channel, putative (Pediculus humanus subsp. corporis) (E0VY79 as listed by the source): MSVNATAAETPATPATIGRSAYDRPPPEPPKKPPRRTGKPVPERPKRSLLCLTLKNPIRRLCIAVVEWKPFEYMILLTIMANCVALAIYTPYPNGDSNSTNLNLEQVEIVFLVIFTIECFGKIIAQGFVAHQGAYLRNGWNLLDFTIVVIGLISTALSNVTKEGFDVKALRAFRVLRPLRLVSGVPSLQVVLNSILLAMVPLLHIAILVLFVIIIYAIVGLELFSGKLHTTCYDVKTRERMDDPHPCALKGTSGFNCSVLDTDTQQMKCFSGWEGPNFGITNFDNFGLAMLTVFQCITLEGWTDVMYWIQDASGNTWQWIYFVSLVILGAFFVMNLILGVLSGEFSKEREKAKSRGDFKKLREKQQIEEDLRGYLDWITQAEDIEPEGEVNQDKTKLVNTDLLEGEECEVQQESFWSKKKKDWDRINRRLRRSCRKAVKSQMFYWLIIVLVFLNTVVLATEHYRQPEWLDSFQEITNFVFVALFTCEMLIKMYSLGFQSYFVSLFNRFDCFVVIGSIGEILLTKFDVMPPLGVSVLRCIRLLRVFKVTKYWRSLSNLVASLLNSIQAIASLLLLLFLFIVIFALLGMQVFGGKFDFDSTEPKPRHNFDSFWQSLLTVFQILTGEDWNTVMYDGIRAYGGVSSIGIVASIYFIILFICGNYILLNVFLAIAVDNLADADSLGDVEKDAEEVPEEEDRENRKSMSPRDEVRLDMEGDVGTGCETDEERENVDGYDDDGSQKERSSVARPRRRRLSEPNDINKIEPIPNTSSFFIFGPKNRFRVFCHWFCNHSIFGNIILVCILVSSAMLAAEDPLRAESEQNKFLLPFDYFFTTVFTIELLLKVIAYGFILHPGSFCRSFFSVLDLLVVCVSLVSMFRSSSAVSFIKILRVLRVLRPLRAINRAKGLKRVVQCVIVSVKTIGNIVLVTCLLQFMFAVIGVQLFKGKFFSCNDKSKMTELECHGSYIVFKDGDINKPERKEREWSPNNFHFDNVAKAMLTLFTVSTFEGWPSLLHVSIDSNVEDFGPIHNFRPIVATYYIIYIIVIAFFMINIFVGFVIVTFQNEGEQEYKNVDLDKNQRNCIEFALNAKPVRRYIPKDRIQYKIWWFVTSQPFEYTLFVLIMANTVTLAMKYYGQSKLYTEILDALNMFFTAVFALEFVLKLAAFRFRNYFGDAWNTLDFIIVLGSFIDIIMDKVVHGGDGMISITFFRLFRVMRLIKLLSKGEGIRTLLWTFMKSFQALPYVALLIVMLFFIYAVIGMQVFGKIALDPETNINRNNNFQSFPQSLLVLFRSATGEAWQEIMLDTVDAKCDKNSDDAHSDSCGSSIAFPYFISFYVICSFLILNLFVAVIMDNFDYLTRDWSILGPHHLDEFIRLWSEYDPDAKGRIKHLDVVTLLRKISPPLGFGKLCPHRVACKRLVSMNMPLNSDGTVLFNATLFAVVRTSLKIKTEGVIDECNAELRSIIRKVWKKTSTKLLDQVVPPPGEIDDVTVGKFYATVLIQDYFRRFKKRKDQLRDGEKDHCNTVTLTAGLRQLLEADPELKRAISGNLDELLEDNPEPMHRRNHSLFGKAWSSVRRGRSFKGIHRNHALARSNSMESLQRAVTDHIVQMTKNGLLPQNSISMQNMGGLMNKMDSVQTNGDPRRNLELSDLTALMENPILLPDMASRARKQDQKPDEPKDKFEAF

Question: How did the Activity [1] turn out when `CCCCNC(=O)c1cc(Cl)cc(C)c1NC(=O)NC(=O)c1cc(C(F)(F)F)nn1-c1ncccc1Cl` was run?
Answer: 40%

Question: How did the Activity [1] turn out when `Cc1cc(Cl)cc(C(=O)NC2CCCCC2)c1NC(=O)NC(=O)c1cc(C(F)(F)F)nn1-c1ncccc1Cl` was run?
Answer: 0%

Question: Which Activity [1] does the source give for `Cc1cc(Cl)cc(C(=O)NC(C)(C)C)c1NC(=O)NC(=O)c1cc(C(F)(F)F)nn1-c1ncccc1Cl` here?
Answer: 60%

Question: For `CNC(=O)c1cc(Cl)cc(C)c1NC(=S)NC(=O)c1cc(Br)nn1-c1ncccc1Cl`, which Activity [2] is on record?
Answer: 100%

Question: And the Activity [1]?
Answer: 100%

Question: What about the Activity [3] of the same molecule?
Answer: 100%

Question: What about the Activity [4] of the same molecule?
Answer: 100%

Question: And the Activity [5]?
Answer: 60%

Question: What about the Activity [6] of the same molecule?
Answer: 100%

Question: And the Activity [7]?
Answer: 50%

Question: And the Activity [8]?
Answer: 20%

Question: How did the Activity [1] turn out when `CCCNC(=O)c1cccc(C)c1NC(=O)NC(=O)c1cc(C(F)(F)F)nn1-c1ncccc1Cl` was run?
Answer: 60%

Question: Which results are given for `Cc1cccc(C(=O)NC2CC2)c1NC(=O)NC(=O)c1cc(C(F)(F)F)nn1-c1ncccc1Cl`?
Answer: Activity [1]: 100%; Activity [3]: 80%

Question: Which Activity [1] does the source give for `Cc1cc(Cl)cc(C(=O)NC2CC2)c1NC(=O)NC(=O)c1cc(C(F)(F)F)nn1-c1ncccc1Cl` here?
Answer: 20%

Question: Which Activity [1] does the source give for `Cc1cc(Cl)cc(C(=O)NC(C)C)c1NC(=O)NC(=O)c1cc(C(F)(F)F)nn1-c1ncccc1Cl` here?
Answer: 70%

Question: What does the source list for `Cc1cc(Cl)cc(C(=O)NC2CCCCC2)c1NC(=S)NC(=O)c1cc(Br)nn1-c1ncccc1Cl`?
Answer: Activity [1]: 0%; Activity [5]: 40%

Question: With `CNC(=O)c1cc(Cl)cc(C)c1NC(=O)c1cc(Br)nn1-c1ncccc1Cl` [CHLORANTRANILIPROLE] as the molecule, how does the Activity [9] read?
Answer: 100%

Question: And the Activity [10]?
Answer: 69.6%

Question: And the Activity [11]?
Answer: 100%

Question: And the Activity [12]?
Answer: 89.6%

Question: What about the Activity [2] of the same molecule?
Answer: 100%

Question: What about the Activity [13] of the same molecule?
Answer: 100%

Question: What about the Activity [1] of the same molecule?
Answer: 100%

Question: What about the LC50 [14] of the same molecule?
Answer: 0.0123 ng/mL (≈ 0.0255 nM)

Question: What about the Activity [15] of the same molecule?
Answer: 100%

Question: What about the Activity [16] of the same molecule?
Answer: 74%

Question: What about the Activity [3] of the same molecule?
Answer: 100%

Question: And the Activity [17]?
Answer: 39.7%

Question: What about the Activity [4] of the same molecule?
Answer: 100%

Question: What about the Activity [18] of the same molecule?
Answer: 100%

Question: And the Activity [19]?
Answer: 100%

Question: What about the Activity [20] of the same molecule?
Answer: 63.4%

Question: What about the Activity [21] of the same molecule?
Answer: 123%

Question: What about the Activity [5] of the same molecule?
Answer: 100%

Question: What about the Activity [6] of the same molecule?
Answer: 100%

Question: And the Activity [22]?
Answer: 55.8%

Question: And the Activity [7]?
Answer: 100%

Question: What about the Activity [8] of the same molecule?
Answer: 100%

Question: And the Activity [23]?
Answer: 44.3%

Question: `Cc1cccc(C(=O)NCCC(C)C)c1NC(=S)NC(=O)c1cc(Br)nn1-c1ncccc1Cl` was tested. Which Activity [1] did it give?
Answer: 100%

Question: And the Activity [3]?
Answer: 30%

Question: And the Activity [5]?
Answer: 20%

Question: What does the source list for `Cc1cccc(C(=O)NCCC(C)C)c1NC(=S)NC(=O)c1cc(Cl)nn1-c1ncccc1Cl`?
Answer: Activity [1]: 60%; Activity [5]: 10%

Question: How did the Activity [2] turn out when `Cc1cccc(C(=O)NC(C)C)c1NC(=S)NC(=O)c1cc(Cl)nn1-c1ncccc1Cl` was run?
Answer: 100%

Question: What about the Activity [1] of the same molecule?
Answer: 100%

Question: And the Activity [3]?
Answer: 100%

Question: What about the Activity [4] of the same molecule?
Answer: 100%

Question: What about the Activity [5] of the same molecule?
Answer: 20%

Question: And the Activity [6]?
Answer: 100%

Question: What about the Activity [7] of the same molecule?
Answer: 0%
